Screening results deposited in PubChem BioAssay by Sanford-Burnham Center for Chemical Genomics.
Shown are actives, neighbours in structure and some others; about 0.79% of the full set was active somewhere.
bIAP inh: blocks bovine intestinal alkaline phosphatase activity. purified bovine IAP, CDP-star luminescence, 30 min. inhibition, % at 20 µM. 190,000 tested, under 10 active. AID 1019;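 active means over 50% inhibition of intestinal alkaline phosphatase at 20 µM in the single-dose screen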
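System: purified bovine intestinal alkaline phosphatase (IAP) enzyme; Input: IAP diluted 1/65,000,000 in the well; Measured by: CDP-star luminescence signal; Compound dosing: 20 µM single dose; Incubation: 30 min reaction at room temperature.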
hIAP act: increases human intestinal alkaline phosphatase activity | P09923 | purified human IAP, CDP-Star luminescence, 30 min; hits give high values; 1 = vehicle-only enzyme, 0 = enzyme-free background | activation factor at 10 µM | 330,000 tested, 0.16% active;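 active means activation factor of the enzyme at least 2-fold when tested at 20 µM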
Target sequence (P09923 whole entry, looked up): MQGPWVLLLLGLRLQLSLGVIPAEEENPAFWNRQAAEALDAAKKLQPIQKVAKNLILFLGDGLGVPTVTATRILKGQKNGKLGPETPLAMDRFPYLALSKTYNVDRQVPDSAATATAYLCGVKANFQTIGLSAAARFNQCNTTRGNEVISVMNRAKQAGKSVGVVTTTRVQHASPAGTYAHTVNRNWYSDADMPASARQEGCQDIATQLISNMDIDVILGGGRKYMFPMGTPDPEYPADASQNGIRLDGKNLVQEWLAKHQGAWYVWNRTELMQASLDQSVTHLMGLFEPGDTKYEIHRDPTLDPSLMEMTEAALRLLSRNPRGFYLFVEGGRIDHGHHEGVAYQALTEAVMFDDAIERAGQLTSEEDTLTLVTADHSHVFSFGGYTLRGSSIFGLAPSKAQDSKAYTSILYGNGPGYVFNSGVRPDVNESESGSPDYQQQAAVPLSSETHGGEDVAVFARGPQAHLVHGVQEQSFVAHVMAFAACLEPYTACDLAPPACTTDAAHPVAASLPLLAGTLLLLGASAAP
bIAP act: intestinal alkaline phosphatase (bovine) activation; activation factor at 20 µM; purified bovine IAP, CDP-star luminescence, 30 min; hits give high values; fold of DMSO-control signal, blank-subtracted; 200,000 tested, 0.17% active; AID 1016;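 active means activation factor of 2 or more at 20 µM, a signal rise over negative controls twice the positive control's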
mIAP activ: mouse IAP activation | 330,000 tested, 0.24% active | muIAP, CDP-Star luminescence, 30 min; hits give high values; 1 = vehicle-only enzyme signal, 0 = enzyme-free wells | activation factor at 10 µM;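 active means activation factor of at least 2 at 20 µM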
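System: mouse IAP enzyme. Reagent: CDP-Star chemiluminescent phosphatase substrate. Benchmarks: DMSO wells, no-enzyme wells. Times: 30 min enzyme-substrate-compound incubation at room temperature. Detection: luminescence from enzymatic CDP-Star hydrolysis. Doses: test compounds delivered from DMSO solution.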
mIAP block: mouse IAP inhibition; 330,000 tested, 0.2% active; inhibition, % at 10 µM; purified mouse IAP, CDP-Star luminescence, 30 min;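 active means inhibition of at least 40% at 10 µM in the primary screen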
hIAP block: blocks human intestinal alkaline phosphatase | purified IAP, CDP-Star luminescence, 30 min | inhibition, % at 10 µM | 330,000 tested, 0.12% active | AID 2544;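 active means inhibition reaching a set limit with compound at 10 µM in the primary screen, cut at about 35% in these data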
hIAP act conf: human IAP activation confirmation | activation (%Activity, negative = activation), % at 8.3 µM | 880 tested, 10% active | AID 434926 | shares compounds with hIAP act | purified IAP, CDP-Star luminescence, 30 min; hits give low values;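 active means at least twofold enzyme activation in any of six single-dose repeats, which the averaged readout prints as negative percent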
Of the large screens only hits and unclear results are named; the others gave an inactive call (follow-up assays come after a bar, where shown).

Cc1ccc(C(=O)N(NC2=NS(=O)(=O)c3ccccc32)S(=O)(=O)c2ccc(C)cc2)cc1	hIAP act 2.4 | hIAP act conf inactive
Cc1c(/C=N/NC(=O)c2cc(Br)ccc2O)c(=O)n(C)c(=O)n1C	hIAP act 2.1 (no result: bIAP inh, bIAP act) | hIAP act conf inactive
COc1ccccc1CNC(=O)CN(c1ccc(C)cc1)S(=O)(=O)c1c(C)noc1C	hIAP block 38 (no result: bIAP inh, bIAP act) | hIAP act conf inactive
CN(Cc1cnn(C)c1)C(=O)C1CCC(=O)N(Cc2cccc(F)c2)C1 (configuration not stated)	hIAP block 45 (no result: bIAP inh, bIAP act) | hIAP act conf inactive
Cc1ccc(NS(=O)(=O)c2ccc(-c3cnc(C4CC4)o3)cc2)cc1	hIAP block 37 (no result: bIAP inh, bIAP act) | hIAP act conf inactive
O=c1c2ccccc2nc(N/N=C/c2c(O)ccc3ccccc23)n1O	hIAP act 2 | hIAP act conf -54
Cc1ccc(-n2nc(C)c3c2OC(N)=C(C#N)C3c2ccncc2)cc1 (configuration not stated)	none
CCOc1ccc(CCNC(=O)c2cc(-c3ccccc3)c(N3CCOCC3)s2)cc1OCC	hIAP act 2.5, mIAP activ 2.2 (no result: bIAP inh, bIAP act) | hIAP act conf inactive
COc1cccc(/C=N/NC(=O)CNC(=O)/C=C\c2ccccc2)c1O	hIAP act 2.4 (no result: bIAP inh, bIAP act) | hIAP act conf inactive
O=C(N/N=C/c1ccccc1Br)c1cccc(S(=O)(=O)N2CCOCC2)c1	none (no result: bIAP inh, bIAP act)
O=C(N/N=C/c1cccc([N+](=O)[O-])c1)c1nc2ccccc2c(=O)[nH]1	hIAP act 2.4 (no result: bIAP inh, bIAP act) | hIAP act conf inactive
Cc1nn(-c2ccccc2)c2c1C(c1ccncc1)C(C#N)=C(N)O2 (configuration not stated)	hIAP block 38 | hIAP act conf inactive
NS(=O)(=O)c1ccc(CNC(=O)c2ccc(C(=O)c3ccccc3)cc2)cc1	none (no result: bIAP inh, bIAP act)
CCOCCCNc1nc2c(C)cccn2c(=O)c1/C=C1\SC(=S)N(C(C)CC)C1=O (configuration not stated)	hIAP block 36 (no result: bIAP inh, bIAP act) | hIAP act conf inactive
O=C(NN1C(=O)/C(=C\c2cccnc2)SC1=S)c1ccco1	none
CCOC(=O)C1=C(c2ccc(OC)cc2)OC(N)=C(C#N)C1c1cccnc1 (configuration not stated)	hIAP act 3 (no result: bIAP inh, bIAP act) | hIAP act conf inactive
CS(=O)(=O)c1ccc(Cl)c(NC(=O)COC(=O)c2ccc(-n3cnnn3)cc2)c1	none (no result: bIAP inh, bIAP act)
O=C(CN1C(=O)c2ccccc2S1(=O)=O)NCc1cccs1	hIAP block 45 (no result: bIAP inh, bIAP act) | hIAP act conf inactive
CCc1ccc(N=C2N=C(N)c3ccccc32)cc1	hIAP block 38 | hIAP act conf inactive
O=C(CC(c1ccccc1)c1ccccc1)Nc1ncn[nH]1	hIAP act 2.5, bIAP act 3.3 | hIAP act conf inactive
CCOC(=O)N1CCN(Cc2nnc(-c3ccccc3C)o2)CC1	none (no result: bIAP inh, bIAP act)
CCO[C@@H]1OC(C(=O)N2CCN(Cc3ccc4c(c3)OCO4)CC2)=C[C@H](c2csc3ccccc23)[C@H]1CCCO	none
Cc1cccc(C(=O)OCN2C(=O)c3ccccc3C2=O)c1[N+](=O)[O-]	hIAP block 42 (no result: bIAP inh, bIAP act) | hIAP act conf inactive
COc1ccc(C(C(=O)NC2CCCC2)N(Cc2cccnc2)C(=O)Cc2cccs2)cc1OC (configuration not stated)	none (no result: bIAP inh, bIAP act)
O=C(COc1ccc(Br)cc1)NCCCn1ccnc1	hIAP act 2.6 (no result: bIAP inh, bIAP act) | hIAP act conf inactive
CCc1occc(=O)c1Oc1cc(NN2CCCCC2)c([N+](=O)[O-])cc1[N+](=O)[O-]	hIAP block 42 (no result: bIAP inh, bIAP act) | hIAP act conf inactive
CCc1cc(C(=O)N2CCN(S(=O)(=O)c3ccccc3F)CC2)sc1C	none (no result: bIAP inh, bIAP act)
O=C(Nc1ccccc1)Nc1nc(-c2ccccc2)cs1	none (no result: bIAP inh, bIAP act)
OCCC1CN(Cc2ccc(-n3cccn3)cc2)CCN1Cc1ccccc1 (configuration not stated)	none
O=C(O)c1ccc2c(c1)C(=O)N(Cc1ccc3c(c1)OCO3)C2=O	none
Cc1cc(C)cc(NC(=S)N2CCCC2)c1	hIAP block 36 (no result: bIAP inh, bIAP act) | hIAP act conf inactive
COc1cc2c(C#Cc3cccnc3)c(-c3ccsc3)oc(=O)c2cc1OC	none (no result: bIAP inh, bIAP act)
C[C@H](NC(=O)NCc1ccc(F)cc1)C(=O)O	none
CCc1ccc(C(C)NC(=O)c2ccc3c(c2)OCO3)cc1 (configuration not stated)	none (no result: bIAP inh, bIAP act)
COc1ccc(NC(=S)NNC(=O)c2nnn(-c3ccccc3)c2C)cc1	hIAP act 2.1 | hIAP act conf inactive
Cc1c(C(=O)NNC(=S)Nc2ccc(S(N)(=O)=O)cc2)oc2ccccc12	hIAP act 2.1 (no result: bIAP inh, bIAP act) | hIAP act conf inactive
CCN(CC)S(=O)(=O)c1ccc(C(=O)Nc2cccc(C)c2)cc1	none
CC(C)C(C(=O)Nc1ccc2c(c1)OCCOCCOCCOCCO2)N1C(=O)c2ccccc2C1=O (configuration not stated)	none
Cn1cccc1C(=O)NC(=O)CSc1nc2ccccc2s1	hIAP act 2.1 | hIAP act conf inactive
CCCCOc1ccc(CSCCNC(=S)Nc2ccccc2)cc1	none
O=C(CCNC(=O)c1ccc([N+](=O)[O-])cc1)NNC(=O)c1ccccc1F	none (no result: bIAP inh, bIAP act)
O=C(CCCC1=NS(=O)(=O)c2ccccc2N1)Nc1ccccc1	none (no result: bIAP inh, bIAP act)
Cc1cccc(NC(=O)CCc2ccc(C)o2)c1	hIAP block 37 | hIAP act conf inactive
O=C(NNC(=O)c1ccccc1Br)c1ccc2nc[nH]c2c1	hIAP act 2 (no result: bIAP inh, bIAP act) | hIAP act conf inactive
C#CC(CC)(CC)NC(=O)Nc1ccccc1C(=O)OC	hIAP block 39 | hIAP act conf inactive
CCc1ccc(NC(=O)C2CCN(S(=O)(=O)c3ccc4c(c3)N(C(C)=O)CCO4)CC2)cc1	hIAP block 39 (no result: bIAP inh, bIAP act) | hIAP act conf inactive
CCN(C(=O)c1ccncc1)c1c(N)n(Cc2ccccc2)c(=O)[nH]c1=O	none (no result: bIAP inh, bIAP act)
CN(C)CCNC(=S)Nc1ccc(-c2nc3ccccc3[nH]2)cc1	none
O=C(c1ccc(Cl)cc1)N(Cc1ccco1)C1CCS(=O)(=O)C1 (configuration not stated)	none (no result: bIAP inh, bIAP act)
COc1ccc(NC(=O)c2csc(Cc3ccccc3)n2)cc1	none (no result: bIAP inh)
CCOC(=O)C1=C(COC(=O)c2cc(Br)c(Br)s2)NC(=O)NC1C (configuration not stated)	none (no result: bIAP inh, bIAP act)
Cc1ccc(C)c(NC(=O)CN(C)C(=O)c2ccc3[nH]c4c(c3c2)CC(C)CC4)c1 (configuration not stated)	none (no result: bIAP inh, bIAP act)
O=C(NCc1ccccc1)C1CCC(=O)N(CCN2CCOCC2)C1 (configuration not stated)	none (no result: bIAP inh, bIAP act)
Cc1ccc(S(=O)(=O)Nc2nc3ccccc3nc2NCc2ccco2)cc1	hIAP act 2.1 | hIAP act conf inactive
Cn1c(/C=C/c2ccc(Br)cc2)nc2ccccc2c1=O	none (no result: bIAP inh, bIAP act)
CC(=O)Oc1cc2c(cc1Cl)C(c1cccs1)CC1(CC(C)(C)NC(=S)N1)O2 (configuration not stated)	none
O=C(COC(=O)/C=C/c1cccc(F)c1)Nc1ccccc1-c1ccccc1	none
